Test results published in ChEMBL document CHEMBL1152292, “Biarylpyrazolyl oxadiazole as potent, selective, orally bioavailable cannabinoid-1 receptor antagonists for the treatment of obesity” (J Med Chem, 2008).

target: Cannabinoid receptor 1 (Rattus norvegicus, UniProt P20272); test: Displacement of [3H]CP-55940 from CB1 receptor in Sprague-Dawley rat cerebellum by liquid scintillation spectrometry
How it was run: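 Cerebella from male rats (200-300 g) homogenized in TME buffer (50 mM Tris-HCl, 1 mM EDTA, 3 mM MgCl2, pH 7.4), centrifuged 48000g 30 min at 4 °C. About 10 µg membrane incubated with radioligand and varied test concentrations in TME plus 0.5% fatty-acid-free BSA, 1 h at 30 °C. Filtered through PEI-soaked GF/B filters. […] IC50 by nonlinear regression, triplicates, three independent experiments.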

Cannabinoid receptor 1, sequence (P20272 whole entry): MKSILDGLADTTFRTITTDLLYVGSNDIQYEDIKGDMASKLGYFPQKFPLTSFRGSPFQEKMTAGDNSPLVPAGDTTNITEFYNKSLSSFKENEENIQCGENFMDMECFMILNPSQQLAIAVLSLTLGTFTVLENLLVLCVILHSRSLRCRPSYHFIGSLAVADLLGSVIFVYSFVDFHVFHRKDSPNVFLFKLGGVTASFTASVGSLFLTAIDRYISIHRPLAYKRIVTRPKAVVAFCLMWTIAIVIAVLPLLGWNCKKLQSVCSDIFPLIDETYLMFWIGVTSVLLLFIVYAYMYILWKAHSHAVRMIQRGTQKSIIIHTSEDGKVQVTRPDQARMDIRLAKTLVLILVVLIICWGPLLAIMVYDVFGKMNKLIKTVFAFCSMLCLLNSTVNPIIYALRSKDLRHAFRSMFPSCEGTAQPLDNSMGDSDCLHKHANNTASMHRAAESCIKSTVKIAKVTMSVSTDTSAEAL

SMILES	IC50 [nM]
Clc1ccc(-n2nc(-c3nnc(C4(c5ccccc5)CC4)o3)c(Cn3cncn3)c2-c2ccc(Br)cc2)c(Cl)c1	0.96
Cc1c(-c2nnc(C(C)(C)c3ccc(Cl)cc3)o2)nn(-c2ccc(Cl)cc2Cl)c1-c1ccc(Cl)cc1	4.78
Cc1c(-c2nnc(C3CCC3)o2)nn(-c2ccc(Cl)cc2Cl)c1-c1ccc(Cl)cc1	13.1
FC(F)(F)C1(c2nnc(-c3nn(-c4ccc(Cl)cc4Cl)c(-c4ccc(Cl)cc4)c3Cn3cncn3)o2)CC1	1.51
CCCCCc1nnc(-c2nn(-c3ccc(Cl)cc3Cl)c(-c3ccc(Cl)cc3)c2C)o1	71.8
Cc1c(-c2nnc(C3CCCCCC3)o2)nn(-c2ccc(Cl)cc2Cl)c1-c1ccc(Cl)cc1	26.5
CC(C)(C)c1nnc(-c2nn(-c3ccc(Cl)cc3Cl)c(-c3ccc(Cl)cc3)c2Cn2ncnn2)o1	3.37
CC(C)(C)c1nnc(-c2nn(-c3ccc(Cl)cc3Cl)c(-c3ccc(Cl)cc3)c2CO)o1	14.6
CCC(CC)c1nnc(-c2nn(-c3ccc(Cl)cc3Cl)c(-c3ccc(Cl)cc3)c2C)o1	31.7
CCCCC(C)c1nnc(-c2nn(-c3ccc(Cl)cc3Cl)c(-c3ccc(Cl)cc3)c2C)o1 (stereo not given)	15.1
CC(C)(C)c1nnc(-c2nn(-c3ccc(Cl)cc3Cl)c(-c3ccc(Cl)cc3)c2C(=O)O)o1	> 10000
Cc1c(-c2nnc(C(C)c3ccccc3)o2)nn(-c2ccc(Cl)cc2Cl)c1-c1ccc(Cl)cc1 (stereo not given)	10.9
FC(F)(F)C1(c2nnc(-c3nn(-c4ccc(Cl)cc4Cl)c(-c4ccc(Br)cc4)c3Cn3cncn3)o2)CC1	0.93
CCCc1c(-c2nnc(C(C)(C)C)o2)nn(-c2ccc(Cl)cc2Cl)c1-c1ccc(Cl)cc1	33.5
Cc1c(-c2nnc(Cc3ccccc3)o2)nn(-c2ccc(Cl)cc2Cl)c1-c1ccc(Cl)cc1	19.2
CCCCC(C)(C)c1nnc(-c2nn(-c3ccc(Cl)cc3Cl)c(-c3ccc(Cl)cc3)c2C)o1	14.7

More lines, in order of falling IC50, values ahead:

IC50 [nM]	SMILES
281	Cc1c(-c2nnc(-c3ccccc3)o2)nn(-c2ccc(Cl)cc2Cl)c1-c1ccc(Cl)cc1
51.9	Cc1c(-c2nnc(Cc3ccccn3)o2)nn(-c2ccc(Cl)cc2Cl)c1-c1ccc(Cl)cc1
25	Cc1c(-c2nnc(C(C)C)o2)nn(-c2ccc(Cl)cc2Cl)c1-c1ccc(Cl)cc1
18	CC(C)c1c(-c2nnc(C(C)(C)C)o2)nn(-c2ccc(Cl)cc2Cl)c1-c1ccc(Cl)cc1
12	Cc1c(-c2nnc(C3CCCCC3)o2)nn(-c2ccc(Cl)cc2Cl)c1-c1ccc(Cl)cc1
10.4	CCC(C)c1nnc(-c2nn(-c3ccc(Cl)cc3Cl)c(-c3ccc(Cl)cc3)c2C)o1 (stereo not given)
10.4	CCC(C)(C)c1nnc(-c2nn(-c3ccc(Cl)cc3Cl)c(-c3ccc(Cl)cc3)c2C)o1
7.59	Cc1c(-c2nnc(C(C)(C)C)o2)nn(-c2ccc(Cl)cc2Cl)c1-c1ccc(Cl)cc1
6.57	CCc1c(-c2nnc(C(C)(C)C)o2)nn(-c2ccc(Cl)cc2Cl)c1-c1ccc(Cl)cc1
2.81	CC1(c2nnc(-c3nn(-c4ccc(Cl)cc4Cl)c(-c4ccc(Br)cc4)c3Cn3cncn3)o2)CC1
1.98	CC1(c2nnc(-c3nn(-c4ccc(Cl)cc4Cl)c(-c4ccc(Cl)cc4)c3Cn3cncn3)o2)CC1
0.86	C[C@H](NC(=O)C(C)(C)Oc1ccc(C(F)(F)F)cn1)[C@@H](Cc1ccc(Cl)cc1)c1cccc(C#N)c1 [TARANABANT]
0.57	Clc1ccc(C2(c3nnc(-c4nn(-c5ccc(Cl)cc5Cl)c(-c5ccc(Br)cc5)c4Cn4cncn4)o3)CC2)cc1

target: Cannabinoid receptor 2 (Homo sapiens, UniProt P34972); test: Displacement of [3H]WIN-55212-2 from human CB2 receptor expressed in CHOK1 cells by liquid scintillation spectrometry; format: cell-based, CHO-K1
How it was run: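 Membranes from CHO K-1 cells transfected with human CB2, prepared as for cerebellum. About 10 µg membrane incubated with radioligand and varied test concentrations in TME buffer plus 0.5% fatty-acid-free BSA, 1 h at 30 °C. Filtered through PEI-soaked GF/B filters. Nonspecific binding defined with 1 µM WIN55,212-2. IC50 by nonlinear regression, triplicates, three independent experiments.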

Cannabinoid receptor 2, sequence (P34972 whole entry): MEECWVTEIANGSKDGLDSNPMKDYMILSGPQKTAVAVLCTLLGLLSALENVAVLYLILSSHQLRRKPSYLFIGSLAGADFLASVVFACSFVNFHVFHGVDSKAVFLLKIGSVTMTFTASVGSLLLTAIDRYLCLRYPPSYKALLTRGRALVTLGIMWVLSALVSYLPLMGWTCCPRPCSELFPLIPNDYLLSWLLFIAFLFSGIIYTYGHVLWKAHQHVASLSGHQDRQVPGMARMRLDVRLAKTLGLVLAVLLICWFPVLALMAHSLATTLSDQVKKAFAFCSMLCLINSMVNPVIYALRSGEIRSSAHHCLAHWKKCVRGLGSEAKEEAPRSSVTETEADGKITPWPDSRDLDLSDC

SMILES	IC50 [nM]
Clc1ccc(-n2nc(-c3nnc(C4(c5ccccc5)CC4)o3)c(Cn3cncn3)c2-c2ccc(Br)cc2)c(Cl)c1	242
FC(F)(F)C1(c2nnc(-c3nn(-c4ccc(Cl)cc4Cl)c(-c4ccc(Cl)cc4)c3Cn3cncn3)o2)CC1	1750
CC(C)(C)c1nnc(-c2nn(-c3ccc(Cl)cc3Cl)c(-c3ccc(Cl)cc3)c2Cn2ncnn2)o1	680
CC(C)(C)c1nnc(-c2nn(-c3ccc(Cl)cc3Cl)c(-c3ccc(Cl)cc3)c2CO)o1	1810
FC(F)(F)C1(c2nnc(-c3nn(-c4ccc(Cl)cc4Cl)c(-c4ccc(Br)cc4)c3Cn3cncn3)o2)CC1	948
CCCc1c(-c2nnc(C(C)(C)C)o2)nn(-c2ccc(Cl)cc2Cl)c1-c1ccc(Cl)cc1	> 10000

Other lines, results leading:

IC50 [nM]	SMILES
2820	CC(C)c1c(-c2nnc(C(C)(C)C)o2)nn(-c2ccc(Cl)cc2Cl)c1-c1ccc(Cl)cc1
1410	Cc1c(-c2nnc(C(C)(C)C)o2)nn(-c2ccc(Cl)cc2Cl)c1-c1ccc(Cl)cc1
2330	CCc1c(-c2nnc(C(C)(C)C)o2)nn(-c2ccc(Cl)cc2Cl)c1-c1ccc(Cl)cc1
407	CC1(c2nnc(-c3nn(-c4ccc(Cl)cc4Cl)c(-c4ccc(Br)cc4)c3Cn3cncn3)o2)CC1
954	CC1(c2nnc(-c3nn(-c4ccc(Cl)cc4Cl)c(-c4ccc(Cl)cc4)c3Cn3cncn3)o2)CC1
1050	Clc1ccc(C2(c3nnc(-c4nn(-c5ccc(Cl)cc5Cl)c(-c5ccc(Br)cc5)c4Cn4cncn4)o3)CC2)cc1

system: not listed separately; test: Selectivity ratio of IC50 for human CB2 receptor to IC50 for Sprague-Dawley rat CB1 receptor
How it was run: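 Ratio of CB2 IC50 to CB1 IC50. Both come from radioligand competition on membranes incubated 1 h at 30 °C in TME/0.5% BSA: rat cerebellar membranes for CB1, human CB2-transfected CHO K-1 membranes for CB2. IC50 by nonlinear regression from three independent triplicate experiments.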

SMILES	Ratio IC50
Clc1ccc(-n2nc(-c3nnc(C4(c5ccccc5)CC4)o3)c(Cn3cncn3)c2-c2ccc(Br)cc2)c(Cl)c1	252
FC(F)(F)C1(c2nnc(-c3nn(-c4ccc(Cl)cc4Cl)c(-c4ccc(Cl)cc4)c3Cn3cncn3)o2)CC1	1160
CC(C)(C)c1nnc(-c2nn(-c3ccc(Cl)cc3Cl)c(-c3ccc(Cl)cc3)c2Cn2ncnn2)o1	202
CC(C)(C)c1nnc(-c2nn(-c3ccc(Cl)cc3Cl)c(-c3ccc(Cl)cc3)c2CO)o1	124
FC(F)(F)C1(c2nnc(-c3nn(-c4ccc(Cl)cc4Cl)c(-c4ccc(Br)cc4)c3Cn3cncn3)o2)CC1	1020
CCCc1c(-c2nnc(C(C)(C)C)o2)nn(-c2ccc(Cl)cc2Cl)c1-c1ccc(Cl)cc1	> 299

Continued, values first:

Ratio IC50	SMILES
157	CC(C)c1c(-c2nnc(C(C)(C)C)o2)nn(-c2ccc(Cl)cc2Cl)c1-c1ccc(Cl)cc1
186	Cc1c(-c2nnc(C(C)(C)C)o2)nn(-c2ccc(Cl)cc2Cl)c1-c1ccc(Cl)cc1
355	CCc1c(-c2nnc(C(C)(C)C)o2)nn(-c2ccc(Cl)cc2Cl)c1-c1ccc(Cl)cc1
145	CC1(c2nnc(-c3nn(-c4ccc(Cl)cc4Cl)c(-c4ccc(Br)cc4)c3Cn3cncn3)o2)CC1
482	CC1(c2nnc(-c3nn(-c4ccc(Cl)cc4Cl)c(-c4ccc(Cl)cc4)c3Cn3cncn3)o2)CC1
1840	Clc1ccc(C2(c3nnc(-c4nn(-c5ccc(Cl)cc5Cl)c(-c5ccc(Br)cc5)c4Cn4cncn4)o3)CC2)cc1

system: Mus musculus; test: Reduction in body weight in diet-induced obese C57BL/6J mouse model at 10 mg/kg, po after 14 days; format: functional; design: scale not given: the % may be the effect or the level left
How it was run: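 Male C57BL/6J DIO mice over 38 g, singly housed on a 12 h/12 h light/dark cycle with free access to food and water, habituated at least 7 days, tested during the light period. Compound dissolved fresh daily in deionized water with 10% DMSO, given orally at 10 mL/kg daily for 14 days. Vehicle controls n=5, treated groups n=6. Body weight recorded daily.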

SMILES	Activity [%]
FC(F)(F)C1(c2nnc(-c3nn(-c4ccc(Cl)cc4Cl)c(-c4ccc(Cl)cc4)c3Cn3cncn3)o2)CC1	29.5
FC(F)(F)C1(c2nnc(-c3nn(-c4ccc(Cl)cc4Cl)c(-c4ccc(Br)cc4)c3Cn3cncn3)o2)CC1	29.3
